The text below walks through data of ChEMBL document CHEMBL3085660, “Synthesis and evaluation of new coumarin-pyridine hybrids with promising anti-osteoporotic activities” (Eur J Med Chem, 2013).

Activity calls are given as the source filed them. No cut-off for these calls is given here.

A short description of assay [1]: Increase in osteoblastogenesis in mouse Calvarial cells assessed as increase in BMP-2 gene expression at 1 uM by quantitative RT-PCR method relative to untreated-control. It counts as functional, Calvarial cell. In outline:
(§1)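 Transcripts of Runx-2, BMP-2 and COL-1 in primary mouse calvarial osteoblasts after compound treatment measured by qPCR, with GAPDH as internal control. Results expressed as fold change over untreated cells.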

Assay [2] is described as follows: Increase in mineralization in mouse Calvarial cells assessed as mineralized nodule formation at 1 uM after 21 days using alizarin red-S staining by spectrophotometry relative to untreated-control. It is filed as functional, Calvarial cell.
The test system of assay [3] is Calvarial cell. Kind of assay: Induction of osteoblast differentiation in mouse Calvarial cells assessed as increase in alkaline phosphatase activity at 10 nM to 1 uM after 48 hrs by spectrophotometry relative to control. It counts as functional, cell-based. In outline:
(§2)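 Neonatal mouse calvarial osteoblasts trypsinized at 70–80% confluence, 2 × 10³ cells/well, treated 48 h in differentiation medium (α-MEM, 10% FCS, 10 mM β-glycerophosphate, ascorbic acid), 1 pM to 1 µM. Cells PBS-washed, freeze-thawed (−80 °C then 37 °C, 30 min each). ALP measured with p-nitrophenylphosphate at 405 nm. Mean ± S.D. of three independent experiments versus untreated control.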

A short description of assay [4]: Increase in osteoblastogenesis in mouse Calvarial cells assessed as increase in BMP-2 gene expression at 10 nM by quantitative RT-PCR method relative to untreated-control. It counts as functional, Calvarial cell. The method, boiled down: as §1
Assay [5] in a line: Increase in osteoblastogenesis in mouse Calvarial cells assessed as increase in Runx-2 gene expression at 10 nM by quantitative RT-PCR method relative to untreated-control. It counts as functional, Calvarial cell. The method, boiled down: as §1
Assay [6] is described as follows: Increase in mineralization in mouse Calvarial cells assessed as mineralized nodule formation at 10 nM after 21 days using alizarin red-S staining by spectrophotometry relative to untreated-control. It is filed as functional, Calvarial cell.
Assay [7] concerns Calvarial cell. Kind of assay: Induction of osteoblast differentiation in mouse Calvarial cells assessed as increase in alkaline phosphatase activity at 10 nM after 48 hrs by spectrophotometry relative to control. It counts as functional, cell-based. The method, boiled down:
as §2

Assay [8] can be described thus: Increase in osteoblastogenesis in mouse Calvarial cells assessed as increase in COL1 gene expression at 100 pM by quantitative RT-PCR method relative to untreated-control. It counts as functional, Calvarial cell. The method, boiled down:
as §1

Assay [9] is described as follows: Increase in osteoblastogenesis in mouse Calvarial cells assessed as increase in BMP-2 gene expression at 100 pM by quantitative RT-PCR method relative to untreated-control. It is filed as functional, Calvarial cell. In outline:
as §1

Assay [10] in a line: Increase in osteoblastogenesis in mouse Calvarial cells assessed as increase in Runx-2 gene expression at 100 pM by quantitative RT-PCR method relative to untreated-control. It is filed as functional, Calvarial cell. The method, boiled down: as §1
Assay [11] in a line: Increase in mineralization in mouse Calvarial cells assessed as mineralized nodule formation at 100 pM after 21 days using alizarin red-S staining by spectrophotometry relative to untreated-control. It is filed as functional, Calvarial cell.
Assay [12] deals with Calvarial cell. Put plainly: Induction of osteoblast differentiation in mouse Calvarial cells assessed as increase in alkaline phosphatase activity at 100 pM to 1 uM after 48 hrs by spectrophotometry relative to control. It counts as functional, cell-based. In outline:
as §2

Assay [13] is described as follows: Increase in mineralization in mouse Calvarial cells assessed as mineralized nodule formation at 1 pM after 21 days using alizarin red-S staining by spectrophotometry relative to untreated-control. It counts as functional, Calvarial cell.
The subject of assay [14] is Calvarial cell. Put plainly: Induction of osteoblast differentiation in mouse Calvarial cells assessed as increase in alkaline phosphatase activity at 1 to 100 pM after 48 hrs by spectrophotometry relative to control. It counts as functional, cell-based. The method, boiled down:
as §2

Take `CCOC(=O)c1c(C)nc(C)c(C(=O)OCC)c1-c1cc(C)c2oc(=O)c(C(=O)OC)cc2c1`: the results for the “fold change (FC)” value in assay [1] and in [2] were 2.5 and 2, respectively. Besides, the result in the assay with Calvarial cell [3] was Active.
Consider `CCOC(=O)c1c(C)nc2c(c1-c1cc(C(C)CC)c3oc(=O)c(C(=O)OC)cc3c1)C(=O)CCC2` (centres undefined), for which the “fold change (FC)” value in assay [4] was 4.8; in assay [5], 5.2; in assay [6] it was 3. The outcome with Calvarial cell [7] was Active.
For `CCOC(=O)c1cc2cc(-c3c(C(=O)OC)c(C)nc4c3C(=O)CCC4)cc(C(C)CC)c2oc1=O` (centres undefined), the “fold change (FC)” value in assay [8] is on record as 3.1; in assay [9] it was 2.4; in assay [10], 5; in [11], 3.5. The outcome in the assay with Calvarial cell [12] was Active.
With `CCOC(=O)c1c(C)nc2c(c1-c1cc(C(C)CC)c3oc(=O)c(C(=O)OCC)cc3c1)C(=O)CC(C)(C)C2` (centres undefined), the “fold change (FC)” value in [13] turned out to be 2. Besides, the result in the assay with Calvarial cell [14] was Active.
